S1P1 ag pot: S1P1 (human) agonism or agonism potentiation. 56,000 tested, 0.57% active. AID 449. P21453. S1P1 CRE-bla cells, forskolin, beta-lactamase FRET, potentiator mode; S1P1 agonist co-added at EC20, 2 nM; 100% = saturating reference agonist, 0% = basal. activation, % at 9.5 µM;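 active = activation above a cutoff set at the mean activation of all tested compounds plus 3 SD, cut at about 54% in these data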;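 also: forskolin at 4 µM as EC80 and the EC20 agonist is SEW2871; 100% = SEW2871 at its EC100 plus forskolin at EC80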
S1P3 agonist: S1P3 (human) receptor agonism; Q99500; S1P3 NFAT-BLA reporter cells, FRET ratio; relative to 1 µM S1P, basal subtracted; activation, % at 4.5 µM; 60,000 tested, 0.1% active; AID 373;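 active = activation above the screen-wide mean plus 3 SD, cut at about 4.5% in these data, passing the limit was not always enough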
Target sequence (Q99500 whole entry, looked up): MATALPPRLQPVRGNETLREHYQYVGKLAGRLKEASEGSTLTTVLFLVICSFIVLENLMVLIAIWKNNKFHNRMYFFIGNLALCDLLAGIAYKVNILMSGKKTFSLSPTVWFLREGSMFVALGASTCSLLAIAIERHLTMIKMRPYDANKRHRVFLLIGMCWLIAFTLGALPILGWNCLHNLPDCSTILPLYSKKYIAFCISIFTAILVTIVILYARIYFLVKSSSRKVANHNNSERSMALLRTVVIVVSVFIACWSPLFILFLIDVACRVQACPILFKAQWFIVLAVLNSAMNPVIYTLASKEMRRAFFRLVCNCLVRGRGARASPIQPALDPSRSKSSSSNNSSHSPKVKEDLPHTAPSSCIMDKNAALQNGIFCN
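Material: Human S1P3 NFAT-BLA reporter CHO cells | Incubation: Overnight plating, 4 h compound 37 °C, 2 h substrate RT | Signal: FRET β-lactamase substrate fluorescence, excitation 405 nm, 460/535 nm emission ratio, background-subtracted | Compound: 4.5 µM final, single dose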
MMP-13 inhibitor: MMP13 (human) collagenase inhibition; P45452; MMP-13 fTHP FRET cleavage, Mca fluorescence; inhibition, % at 4 µM; 65,000 tested, 0.07% active;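 active = inhibition above the mean of compound-free control plate wells plus 3 SD, cut at about 14% in these data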;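 also: 0% = DMSO wells and 100% = wells with reference MMP-13 inhibitor after basal subtraction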
mHtt clearance: mutant huntingtin protein clearance; inhibition, % at 1.5 µM; 47,000 tested, 0.42% active; HeLa Exon1htt(103Q)mCFP, aggregate imaging; zero = plate's median compound well; AID 853;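 active = inhibition of aggregate fluorescence above about 70%, also judged a hit by eye on the cell image, limit read from the data, passing the limit was not always enough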;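 also: cells exposed to compound for three days before fixation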
The depositor's hits bear a star; i = inactive; / = no result shown. Only some compounds are listed: those with a hit (about 0.78% of all), similar ones and a draw of the others.

SMILES	S1P1 ag pot	S1P3 agonist	MMP-13 inhibitor	mHtt clearance
O=S1(=O)C=C(Sc2nnc(-c3ccccc3)o2)c2ccccc21	107*	0	-2	/
CCCOc1ccc2ccccc2c1/C=N/n1c(C)nnc1-n1nc(C)cc1C	18	-1	-3	/
COc1ccc2ncn(-c3ccccc3)c2c1	68*	-2	0	75*
O=S(=O)(C/C(=C/CO)S(=O)(=O)c1ccccc1)c1ccccc1	82*	-2	8	-77
Cc1ccc(-c2csc(N3CCC(NS(=O)(=O)c4ccc5c(c4)OCCO5)CC3)n2)cc1	107*	-1	-1	/
CCN(CC)Cc1c(O)ccc2c([N+](=O)[O-])c(C)n(-c3ccc(OC)cc3)c12	/	/	/	71*
c1ccc(-c2nc3nonc3nc2-c2ccccc2)cc1	4	6.1*	-6	15
COc1ccccc1N=c1scc(-c2ccc3c(c2)NC(=O)CO3)n1CC1CCCO1 (stereo not drawn)	8	1	-11	/
COC(=O)Cc1cc(=O)[nH]c(Nc2nc3ccccc3o2)n1	25	-1	2	75*
COc1ccc(NC(=O)c2cc(-c3cccs3)on2)cc1OC	56*	0	0	-11
Cc1cccc(OCCCCc2c(C)n[nH]c2C)c1C	112*	-2	7	/
C/C(=N\NC(=O)c1[nH]c2c([N+](=O)[O-])cc(C)cc2c1-c1ccccc1)c1cccnc1	/	/	/	-61
COc1ccc(-n2nc3ccc(NS(C)(=O)=O)cc3n2)cc1Cl	103*	-1	-259	/
N#CCCSc1nc(N2CCOCC2)c2c(c1C#N)CCCC2	-2	-3	1	/
CC(Cc1c[nH]c2ccccc12)NC(=O)C1CCCNC1=O (stereo not drawn)	-49	0	0	87*
COc1ccc(-c2nc(-c3ccc(NC(=O)c4ccncc4)cc3)no2)cc1OC	123*	0	-20	/
O=C(NCc1ccccc1)N[C@@H](Cc1c[nH]c2ccccc12)C(=O)O	-11	0	5	/
O=C(O)CCC(NS(=O)(=O)c1ccc(-c2ccccc2)cc1)C(=O)O (stereo not drawn)	/	/	50*	40
COc1ccc(CCNC(=O)CSc2nc(N)c(C#N)c(-c3cccs3)c2C#N)cc1OC	-7	-1	2	72*
Cc1cccc(-n2ncc3c(N(C)C4CCCCC4)ncnc32)c1	53*	-1	1	/
COc1ccc(NS(=O)(=O)c2ccc(SC)cc2)cc1	21	-1	2	86*
CCOc1ccc(-c2noc(-c3cccnc3)n2)cc1OC	114*	-1	-2	36
CCOc1ccccc1NC(=O)C1CCN(c2ccc(S(=O)(=O)N3CCCC3)cc2)CC1	24	-1	-4	72*
CCCC(=O)c1ccc(N2CCN(C(=O)c3ccccc3)CC2)c(F)c1	23	-2	-2	5
O=C(CSc1nnnn1-c1ccc2c(c1)OCCO2)Nc1nc2c(s1)CCCC2	-7	0	4	77*
SMILES	S1P1 ag pot	S1P3 agonist	MMP-13 inhibitor	mHtt clearance
CC1(C)CC(=O)C2=C(C1)NC(SCC(=O)Nc1ccccc1)=C(C#N)C21CCCCC1	20	-1	-2	-3
Cc1cc(N2CCOCC2)nc(NCc2ccccc2)n1	59*	-2	6	52
Cc1cccc(NC(=O)CC(C)(C)C)c1	-10	0	-10	10
COc1cccc(N2CCN(c3ncnc4c3[nH]c3ccccc34)CC2C)c1 (stereo not drawn)	127	-4	-10	/
COc1ccc(CC(C)N2CCN(c3cccc(C(F)(F)F)c3)CC2)cc1OC (stereo not drawn)	/	/	/	30
N#CC1=C(Nc2ccccc2)SC=C(c2ccc(F)cc2)N=C1N1CCOCC1	/	/	/	-1
c1ccc2c(c1)oc1c(Nc3ccc4c(c3)OCO4)ncnc12	1	-1	-2	-54
O=C(Nc1nnc(/N=C/c2ccco2)s1)c1ccc(F)cc1	6	0	-3	71*
Clc1ccc(CCNc2ncnc3nc[nH]c23)cc1	85*	-2	0	32
CCOC(=O)CN(C(=O)CSc1nnc(-c2cccc(OC)c2)o1)c1ccc(F)cc1	82*	0	2	33
CCn1nnnc1SCC(=O)NC1CCCC1	/	/	/	-22
O=C(NCc1ccco1)C(c1ccco1)N(Cc1cccs1)C(=O)Cn1nnc2ccccc21 (stereo not drawn)	/	/	/	83*
COc1ccc(-c2cc(C(=O)NC3CCCC3)no2)cc1OC	74*	-2	-2	-19
O=C(CSc1nnc(-c2cccs2)n1-c1ccccc1)NCc1ccc2c(c1)OCO2	18	-1	5	73*
O=S1(=O)Nc2c(ccc3cccnc23)-c2ccccc21	118*	-1	5	/
CCC(C)N(NC(C)=O)c1nc(Cl)nc(NC(C)(C)C)n1 (stereo not drawn)	/	/	/	8
COCCCn1c(SCC(=O)Nc2nnc(C)s2)nnc1-c1ccoc1C	-22	0	-2	78*
O=S(=O)(NCc1cn2ccsc2n1)c1ccc(Oc2ccccc2)cc1	84*	0	4	/
O=C(c1ccco1)N1CCN(c2nc(-c3ccc(F)cc3)cs2)CC1	/	/	/	32
COc1ccc(-n2ncc3c(N(C)C4CCCCC4)ncnc32)cc1	34	0	-18	/
O=C(Nc1ccc(Cl)cc1)N1CCN(c2ccccc2)CC1	/	/	/	-88
CCOC(=O)c1ccc2ncc(C(=O)OCC)c(NCc3ccco3)c2c1	-9	-1	-154	19
Cc1cccc(NC(=O)Cc2noc3ccccc23)c1	/	/	/	84*
S=C(NN=C1C2CC3CC(C2)CC1C3)Nc1ccccc1	/	/	/	-4
O=S(=O)(NCc1ccccc1)c1cccs1	/	/	/	19
SMILES	S1P1 ag pot	S1P3 agonist	MMP-13 inhibitor	mHtt clearance
CC(NS(=O)(=O)c1ccc(Cl)cc1)C(c1cccs1)N1CCN(C)CC1 (stereo not drawn)	/	/	0	77*
Nc1nonc1C(=O)NCCNCc1ccccc1OCc1ccccc1F	-2	-2	-5	/
CC(C)COC(=O)NCCOC(=O)Nc1cccc(Cl)c1	70*	-1	0	-31
Cc1cc(C)n(C(=O)c2ccc(NC(=O)CC(C)C)cc2)n1	18	-1	1	90*
COc1ccc(-c2noc(-c3cc(C)cc(C)c3)n2)cc1OC	106*	0	-3	/
C=CCn1c(Cc2csc(N)n2)nnc1SCC(=O)Nc1ccccc1C(F)(F)F	/	/	/	8
CCc1nnc(NC(=O)CSc2nnc(-c3ccoc3C)n2CC(C)C)s1	1	-1	2	/
c1cn(CCCNc2ncnc3sc4c(c23)CCC4)cn1	6	-1	-4	/
COc1ccc(CN(C(=O)CSc2nnc(-c3ccccc3C)o2)c2ccc(F)cc2)cc1	/	/	/	20
Cc1ccc(C(C)C)c(OCc2ccc(-c3nnco3)cc2)c1	98*	-2	-7	-51
CC1CCCCC1NS(=O)(=O)c1ccc(S(=O)(=O)NCc2ccncc2)cc1 (stereo not drawn)	48	-1	0	/
CC(Oc1ccccc1Br)C(=O)N1CCc2ccccc21 (stereo not drawn)	87*	9.9*	0	-16
O=S(=O)(NCc1cn2ccsc2n1)c1cccs1	-36	0	2	5
Cc1ccc(S(=O)(=O)N(C)Cc2ccc(-c3nnco3)cc2)cc1	22	0	5	/
Cc1cc(C)n2nc3nc4c(cc3c2n1)CCCC4	/	/	-59	/
Cc1noc(C)c1CSCC(=O)N1CCN(c2ccc(F)cc2)CC1	6	-1	2	25
COC(=O)Nc1snnc1C	/	/	/	55

Assay outcomes as filed in PubChem BioAssay.
